Measurements from ChEMBL document CHEMBL3352173, “Optimization of pyrrolamide topoisomerase II inhibitors toward identification of an antibacterial clinical candidate (AZD5099)” (J Med Chem, 2014).
Converted amounts (≈) assume the structure as drawn.

What was measured:
[1] = Selectivity ratio for human topoisomerase 2 alpha to bacterial type 2 topoisomerase
Staphylococcus aureus [2] = assay: Antimicrobial activity against 2 times drug resistance selected Staphylococcus aureus ARC2381-3F by broth microdilution/CLSI method; type: functional
[3] = target: T1, ATP-binding cassette sub-family C member 2 (Homo sapiens, UniProt Q92887); assay: Stimulation of ATPase activity of human MRP2 assessed as inorganic phosphate
T1 sequence (Q92887 whole entry): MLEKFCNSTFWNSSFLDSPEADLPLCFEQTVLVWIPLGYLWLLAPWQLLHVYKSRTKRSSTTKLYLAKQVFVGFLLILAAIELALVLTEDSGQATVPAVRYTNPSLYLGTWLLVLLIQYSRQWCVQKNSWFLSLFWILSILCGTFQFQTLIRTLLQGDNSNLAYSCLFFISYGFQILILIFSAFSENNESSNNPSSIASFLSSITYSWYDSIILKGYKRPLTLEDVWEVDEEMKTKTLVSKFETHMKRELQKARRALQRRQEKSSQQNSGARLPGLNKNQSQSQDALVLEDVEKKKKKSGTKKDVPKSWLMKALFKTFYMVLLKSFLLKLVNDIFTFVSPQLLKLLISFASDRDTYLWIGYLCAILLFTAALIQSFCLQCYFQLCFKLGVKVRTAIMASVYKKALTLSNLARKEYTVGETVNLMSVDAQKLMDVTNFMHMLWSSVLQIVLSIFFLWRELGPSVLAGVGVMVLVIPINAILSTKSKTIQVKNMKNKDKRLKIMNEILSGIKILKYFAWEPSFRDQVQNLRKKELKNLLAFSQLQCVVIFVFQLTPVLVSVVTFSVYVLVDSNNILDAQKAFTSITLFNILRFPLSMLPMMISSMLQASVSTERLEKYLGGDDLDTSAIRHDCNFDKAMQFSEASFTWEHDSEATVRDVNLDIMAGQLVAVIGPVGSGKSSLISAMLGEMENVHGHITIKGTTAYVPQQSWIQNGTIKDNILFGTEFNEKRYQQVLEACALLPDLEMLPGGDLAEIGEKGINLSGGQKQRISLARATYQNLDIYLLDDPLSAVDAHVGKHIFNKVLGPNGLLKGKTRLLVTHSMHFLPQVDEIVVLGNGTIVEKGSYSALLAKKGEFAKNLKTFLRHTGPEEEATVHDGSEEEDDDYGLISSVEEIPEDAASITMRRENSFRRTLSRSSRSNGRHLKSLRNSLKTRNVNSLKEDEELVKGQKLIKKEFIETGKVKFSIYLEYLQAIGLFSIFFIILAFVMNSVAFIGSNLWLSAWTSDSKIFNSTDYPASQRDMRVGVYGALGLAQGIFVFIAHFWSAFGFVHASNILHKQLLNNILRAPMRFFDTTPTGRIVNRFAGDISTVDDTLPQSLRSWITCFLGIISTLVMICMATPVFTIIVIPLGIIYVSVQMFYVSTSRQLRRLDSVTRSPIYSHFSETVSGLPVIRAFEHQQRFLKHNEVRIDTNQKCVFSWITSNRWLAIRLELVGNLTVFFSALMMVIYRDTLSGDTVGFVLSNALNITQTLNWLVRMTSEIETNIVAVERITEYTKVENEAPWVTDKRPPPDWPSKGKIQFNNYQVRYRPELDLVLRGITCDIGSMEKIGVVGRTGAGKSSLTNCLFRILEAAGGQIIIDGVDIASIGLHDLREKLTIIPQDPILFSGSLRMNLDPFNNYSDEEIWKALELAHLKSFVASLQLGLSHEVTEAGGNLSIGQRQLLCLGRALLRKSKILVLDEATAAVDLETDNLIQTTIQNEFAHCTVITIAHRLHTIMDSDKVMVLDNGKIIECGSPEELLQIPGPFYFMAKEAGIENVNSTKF

[4] = Ratio of MIC for methicillin, quinolone-resistant Staphylococcus aureus to fraction unbound in human plasma; type: ADME
[5] = Bioavailability in Wistar rat at 10 mg/kg, […]; type: ADME, organism-based; details: in vivo
[6] = target: Voltage-gated inwardly rectifying potassium channel KCNH2 (Homo sapiens, UniProt Q12809); assay: Inhibition of human ERG at 100 uM
Voltage-gated inwardly rectifying potassium channel KCNH2, sequence (Q12809 whole entry): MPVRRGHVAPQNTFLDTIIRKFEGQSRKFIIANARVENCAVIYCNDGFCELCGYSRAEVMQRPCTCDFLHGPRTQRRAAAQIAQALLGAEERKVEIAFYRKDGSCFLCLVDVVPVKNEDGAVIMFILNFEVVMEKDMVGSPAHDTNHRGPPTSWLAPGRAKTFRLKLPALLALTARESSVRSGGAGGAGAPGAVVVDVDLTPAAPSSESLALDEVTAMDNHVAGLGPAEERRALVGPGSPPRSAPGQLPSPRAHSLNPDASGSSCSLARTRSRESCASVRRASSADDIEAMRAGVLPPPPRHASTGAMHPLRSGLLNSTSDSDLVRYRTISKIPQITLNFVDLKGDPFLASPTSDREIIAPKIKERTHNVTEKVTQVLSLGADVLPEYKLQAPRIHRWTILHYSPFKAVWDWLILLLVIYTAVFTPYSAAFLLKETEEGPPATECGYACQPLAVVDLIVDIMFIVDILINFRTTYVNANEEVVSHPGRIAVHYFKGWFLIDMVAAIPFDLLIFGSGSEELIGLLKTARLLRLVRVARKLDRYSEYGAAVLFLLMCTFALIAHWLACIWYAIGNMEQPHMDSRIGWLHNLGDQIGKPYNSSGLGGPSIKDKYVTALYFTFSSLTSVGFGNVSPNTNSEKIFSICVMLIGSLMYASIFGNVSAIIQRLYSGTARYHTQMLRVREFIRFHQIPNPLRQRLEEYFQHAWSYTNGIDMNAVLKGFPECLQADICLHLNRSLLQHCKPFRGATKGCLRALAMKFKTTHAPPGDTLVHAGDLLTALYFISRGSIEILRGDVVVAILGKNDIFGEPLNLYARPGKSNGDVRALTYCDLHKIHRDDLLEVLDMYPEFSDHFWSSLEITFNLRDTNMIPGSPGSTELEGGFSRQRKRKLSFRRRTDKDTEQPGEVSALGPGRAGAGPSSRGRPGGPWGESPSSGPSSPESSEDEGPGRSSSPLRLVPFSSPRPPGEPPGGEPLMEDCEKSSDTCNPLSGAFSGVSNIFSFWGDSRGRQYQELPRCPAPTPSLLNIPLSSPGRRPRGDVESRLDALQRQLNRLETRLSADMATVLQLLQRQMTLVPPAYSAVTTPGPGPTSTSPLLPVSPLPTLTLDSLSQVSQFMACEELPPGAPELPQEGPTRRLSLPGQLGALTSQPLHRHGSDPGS

Staphylococcus aureus [7] = assay: Antimicrobial activity against 2 times drug resistance selected Staphylococcus aureus ARC516-2F by broth microdilution/CLSI method; type: functional
Cytochrome P450 2C8 = target: T2, Cytochrome P450 2C8 (Homo sapiens, UniProt P10632); assay: Inhibition of human CYP2C8 at 50 uM; type: ADME
T2 sequence (P10632 whole entry): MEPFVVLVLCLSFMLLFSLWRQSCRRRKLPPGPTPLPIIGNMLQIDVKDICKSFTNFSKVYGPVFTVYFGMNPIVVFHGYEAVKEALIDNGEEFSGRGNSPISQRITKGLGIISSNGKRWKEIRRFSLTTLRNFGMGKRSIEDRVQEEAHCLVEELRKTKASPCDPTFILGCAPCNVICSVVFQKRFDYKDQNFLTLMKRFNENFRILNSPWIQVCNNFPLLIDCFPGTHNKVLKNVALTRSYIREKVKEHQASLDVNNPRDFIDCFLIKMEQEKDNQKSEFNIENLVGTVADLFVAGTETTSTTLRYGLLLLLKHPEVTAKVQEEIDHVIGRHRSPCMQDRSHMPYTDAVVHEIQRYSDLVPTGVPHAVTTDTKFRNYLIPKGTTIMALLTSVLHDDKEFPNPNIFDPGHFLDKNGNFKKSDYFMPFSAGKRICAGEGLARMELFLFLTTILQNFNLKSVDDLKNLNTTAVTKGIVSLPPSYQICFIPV

[8] = target: T1, ATP-binding cassette sub-family C member 2; assay: Inhibition of ATPase activity of human MRP2 assessed as inorganic phosphate
[9] = Percentage unbound in dog plasma; type: ADME, cell-free, Canis lupus familiaris
Staphylococcus aureus [10] = assay: Antimicrobial activity against Staphylococcus aureus by broth microdilution/CLSI method; type: functional
Staphylococcus aureus [11] = assay: Ratio of MIC for 2 times drug resistance selected Staphylococcus aureus ARC1692-1F to MIC for Staphylococcus aureus ARC1692; type: functional
[12] = target: T3, ATP-binding cassette sub-family C member 2 (Rattus norvegicus, UniProt Q63120); assay: Stimulation of ATPase activity of rat Mrp2 assessed as inorganic phosphate
T3 sequence (Q63120 whole entry): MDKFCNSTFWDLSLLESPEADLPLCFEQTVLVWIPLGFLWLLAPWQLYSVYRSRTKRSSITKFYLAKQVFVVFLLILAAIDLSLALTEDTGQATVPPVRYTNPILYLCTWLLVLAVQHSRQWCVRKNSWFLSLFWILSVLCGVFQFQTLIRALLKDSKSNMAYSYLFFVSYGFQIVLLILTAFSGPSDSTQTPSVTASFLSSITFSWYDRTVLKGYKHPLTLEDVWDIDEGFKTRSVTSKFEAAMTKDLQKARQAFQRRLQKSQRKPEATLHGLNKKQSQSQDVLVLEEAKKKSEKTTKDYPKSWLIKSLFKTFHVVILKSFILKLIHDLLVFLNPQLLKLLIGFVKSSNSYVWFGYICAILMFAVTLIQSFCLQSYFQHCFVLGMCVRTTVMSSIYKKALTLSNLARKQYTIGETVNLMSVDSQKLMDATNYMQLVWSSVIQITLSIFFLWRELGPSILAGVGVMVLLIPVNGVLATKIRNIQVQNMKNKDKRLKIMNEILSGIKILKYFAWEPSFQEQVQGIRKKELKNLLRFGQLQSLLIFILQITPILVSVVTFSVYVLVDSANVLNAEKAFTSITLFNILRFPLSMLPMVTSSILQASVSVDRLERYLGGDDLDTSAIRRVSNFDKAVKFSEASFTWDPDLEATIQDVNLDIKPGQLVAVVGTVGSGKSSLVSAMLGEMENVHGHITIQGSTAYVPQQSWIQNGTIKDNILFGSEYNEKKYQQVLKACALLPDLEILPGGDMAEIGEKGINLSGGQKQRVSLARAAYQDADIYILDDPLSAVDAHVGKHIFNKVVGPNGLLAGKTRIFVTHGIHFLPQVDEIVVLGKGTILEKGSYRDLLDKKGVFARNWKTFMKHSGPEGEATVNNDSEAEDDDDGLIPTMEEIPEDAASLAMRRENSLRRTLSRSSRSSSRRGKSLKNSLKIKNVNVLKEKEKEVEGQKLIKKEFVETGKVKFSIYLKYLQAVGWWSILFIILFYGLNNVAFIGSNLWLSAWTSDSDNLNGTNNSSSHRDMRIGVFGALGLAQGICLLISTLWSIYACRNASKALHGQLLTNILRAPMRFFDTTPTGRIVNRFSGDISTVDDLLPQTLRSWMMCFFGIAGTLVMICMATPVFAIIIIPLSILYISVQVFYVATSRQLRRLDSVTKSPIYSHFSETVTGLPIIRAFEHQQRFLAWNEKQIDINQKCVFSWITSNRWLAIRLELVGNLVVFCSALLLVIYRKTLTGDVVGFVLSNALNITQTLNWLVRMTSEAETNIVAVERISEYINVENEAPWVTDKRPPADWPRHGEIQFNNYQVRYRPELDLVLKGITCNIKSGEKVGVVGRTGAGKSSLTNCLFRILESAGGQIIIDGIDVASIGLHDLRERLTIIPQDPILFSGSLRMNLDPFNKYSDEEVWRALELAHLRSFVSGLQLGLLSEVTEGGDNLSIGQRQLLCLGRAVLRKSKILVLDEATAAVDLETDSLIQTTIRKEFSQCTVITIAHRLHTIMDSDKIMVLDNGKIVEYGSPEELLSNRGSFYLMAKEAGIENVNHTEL

[13] = AUC in methicillin-sensitive Staphylococcus aureus ARC516 infected in neutropenic CD1 mouse thigh model at 30 mg/kg, ip q24; type: ADME, organism-based; set-up: dose 30 mg/kg, route intraperitoneal; details: in vivo
Staphylococcus aureus [14] = assay: Antibacterial activity against methicillin-sensitive Staphylococcus aureus ARC516 infected in neutropenic CD1 mouse thigh model assessed as decrease in bacterial viable counts at 30 mg/kg, ip q24; type: functional; details: route intraperitoneal
Staphylococcus aureus [15] = assay: Ratio of MIC for 2 times drug resistance selected Staphylococcus aureus ARC2381-2F to MIC for Staphylococcus aureus ARC2381; type: functional
Cytochrome P450 2C19 = Cytochrome P450 2C19 (Homo sapiens, UniProt P33261); assay: Inhibition of human CYP2C19 at 50 uM; type: ADME
Staphylococcus aureus [16] = assay: Antimicrobial activity against Staphylococcus aureus ARC2381 by broth microdilution/CLSI method; type: functional
[17] = Bioavailability in dog at 10 mg/kg, iv; type: ADME, organism-based, Canis lupus familiaris; details: plasma
Staphylococcus aureus [18] = assay: Ratio of MIC for 2 times drug resistance selected Staphylococcus aureus ARC2398-1F to MIC for Staphylococcus aureus ARC2398; type: functional
Staphylococcus aureus [19] = assay: Antimicrobial activity against 2 times drug resistance selected Staphylococcus aureus ARC516-1F by broth microdilution/CLSI method; type: functional
Escherichia coli = assay: Antimicrobial activity against wild-type Escherichia coli Eco523 by broth microdilution/CLSI method; type: functional; details: Escherichia coli, Eco523; read-out: MIC
[20] = target: T3, ATP-binding cassette sub-family C member 2; assay: Inhibition of ATPase activity of rat Mrp2 assessed as inorganic phosphate
[21] = Dissociation constant, pKa of the compound; type: physicochemical
Cytochrome P450 1A2 = target: T4, Cytochrome P450 1A2 (Homo sapiens, UniProt P05177); assay: Inhibition of human CYP1A2 at 50 uM; type: ADME
T4 sequence (P05177 whole entry): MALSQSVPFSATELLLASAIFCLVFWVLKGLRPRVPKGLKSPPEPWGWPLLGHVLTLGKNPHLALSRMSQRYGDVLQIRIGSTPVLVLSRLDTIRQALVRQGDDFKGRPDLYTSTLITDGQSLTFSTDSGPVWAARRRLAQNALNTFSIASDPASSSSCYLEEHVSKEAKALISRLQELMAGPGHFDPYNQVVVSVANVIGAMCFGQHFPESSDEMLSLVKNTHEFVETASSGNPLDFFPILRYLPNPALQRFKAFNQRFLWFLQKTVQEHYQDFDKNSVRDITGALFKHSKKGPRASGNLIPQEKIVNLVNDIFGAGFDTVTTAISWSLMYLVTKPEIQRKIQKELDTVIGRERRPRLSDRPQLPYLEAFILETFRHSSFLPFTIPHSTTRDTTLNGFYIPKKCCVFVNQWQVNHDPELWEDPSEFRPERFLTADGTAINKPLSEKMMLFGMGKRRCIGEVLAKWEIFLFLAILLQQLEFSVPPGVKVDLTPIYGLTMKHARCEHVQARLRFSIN

Staphylococcus aureus [22] = assay: Antibacterial activity against methicillin-sensitive Staphylococcus aureus ARC516 infected in neutropenic CD1 mouse thigh model assessed as decrease in bacterial viable counts at 30 mg/kg, ip after 24 hrs; type: functional; details: route intraperitoneal
Haemophilus influenzae = assay: Antimicrobial activity against amoxicillin-resistant Haemophilus influenzae by broth microdilution/CLSI method; type: functional
Staphylococcus aureus [23] = assay: Antimicrobial activity against methicillin-sensitive Staphylococcus aureus by broth microdilution/CLSI method; type: functional; details: Staphylococcus aureus; read-out: MIC
Mus musculus = assay: fAUC in methicillin-sensitive Staphylococcus aureus ARC516 infected in neutropenic CD1 mouse thigh model at 30 mg/kg, ip q24; type: ADME, organism-based; set-up: dose 30 mg/kg, route intraperitoneal; details: in vivo
Staphylococcus aureus [24] = assay: Antimicrobial activity against Staphylococcus aureus ARC516 by broth microdilution/CLSI method; type: functional
Staphylococcus aureus [25] = assay: Ratio of MIC for 2 times drug resistance selected Staphylococcus aureus ARC2381-3F to MIC for Staphylococcus aureus ARC2381; type: functional
Streptococcus pyogenes = assay: Antimicrobial activity against Streptococcus pyogenes by broth microdilution/CLSI method; type: functional
DNA gyrase subunit B = DNA gyrase subunit B (Staphylococcus aureus, UniProt P0A0K8); assay: Inhibition of ATPase activity of Staphylococcus aureus GyrB
DNA gyrase subunit B, sequence (P0A0K8 whole entry): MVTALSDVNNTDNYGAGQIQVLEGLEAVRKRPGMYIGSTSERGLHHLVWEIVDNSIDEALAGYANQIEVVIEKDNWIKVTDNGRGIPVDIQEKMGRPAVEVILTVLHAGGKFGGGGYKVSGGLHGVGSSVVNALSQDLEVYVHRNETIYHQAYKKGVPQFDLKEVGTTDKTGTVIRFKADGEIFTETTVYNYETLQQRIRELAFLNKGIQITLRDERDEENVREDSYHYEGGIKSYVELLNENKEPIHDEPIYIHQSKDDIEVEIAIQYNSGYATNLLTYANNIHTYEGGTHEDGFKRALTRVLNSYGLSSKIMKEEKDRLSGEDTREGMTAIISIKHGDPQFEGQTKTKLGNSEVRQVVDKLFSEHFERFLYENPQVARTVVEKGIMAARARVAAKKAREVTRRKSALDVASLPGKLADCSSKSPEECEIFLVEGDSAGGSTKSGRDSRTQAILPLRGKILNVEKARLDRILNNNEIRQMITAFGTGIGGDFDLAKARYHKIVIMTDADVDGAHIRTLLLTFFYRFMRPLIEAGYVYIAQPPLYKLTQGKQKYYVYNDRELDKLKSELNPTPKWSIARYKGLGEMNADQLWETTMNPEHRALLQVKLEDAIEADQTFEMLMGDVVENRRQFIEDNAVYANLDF
Procedure, shortened: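 IC50 was determined against S. aureus GyrB in the routine screening assay. The enzyme concentration limits resolution below 10 nM.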

Staphylococcus aureus [26] = assay: Ratio of MIC for 2 times drug resistance selected Staphylococcus aureus ARC516-2F to MIC for Staphylococcus aureus ARC516; type: functional
Staphylococcus aureus [27] = assay: Antimicrobial activity against methicillin, quinolone-resistant Staphylococcus aureus by broth microdilution/CLSI method; type: functional; details: Staphylococcus aureus; read-out: MIC

Work on `COC[C@H](C)NC(=O)c1nc(N2CC[C@@H](NC(=O)c3[nH]c(C)c(Cl)c3Cl)[C@@H](OC)C2)sc1C(=O)O` [AZD-5099] yielded a Selectivity ratio [1] of 10000, an MIC (Staphylococcus aureus [2]) of 0.13 µg/mL (≈ 0.237 µM) and an EC50 [3] greater than 200 µM. The Ratio [4] was 2.3, the bioavailability [5] was 81% and the “inhibition (INH)” value [6] was “Not Active”. The MIC (Staphylococcus aureus [7]) was 0.25 µg/mL (≈ 0.456 µM), the “inhibition (INH)” value (Cytochrome P450 2C8) was “Not Active” and the IC50 [8] was 59 µM. The fraction unbound [9] was 0.062, the MIC90 (Staphylococcus aureus [10]) was 0.06 µg/mL (≈ 0.109 µM) and the Ratio (Staphylococcus aureus [11]) was 8. For the same molecule, the EC50 [12] was greater than 200 µM, the AUC [13] was 116 µg·h/mL and the deltalog10CFU (Staphylococcus aureus [14]) was 1.51. For the same molecule, the Ratio (Staphylococcus aureus [15]) was 8, the “inhibition (INH)” value (Cytochrome P450 2C19) was “Not Active” and the MIC (Staphylococcus aureus [16]) was 0.016 µg/mL (≈ 0.0292 µM). For the same molecule, the bioavailability [17] was 96%, the Ratio (Staphylococcus aureus [18]) was 16 and the MIC (Staphylococcus aureus [19]) was 0.25 µg/mL (≈ 0.456 µM). For the same molecule, the MIC (Escherichia coli) was 24 µg/mL (≈ 43.8 µM), the IC50 [20] was 200 µM and the pKa [21] was 4.2. For the same molecule, the “inhibition (INH)” value (Cytochrome P450 1A2) was “Not Active”, the “fold change (FC)” value (Staphylococcus aureus [22]) was 2 and the MIC90 (Haemophilus influenzae) was 0.25 µg/mL (≈ 0.456 µM). For the same molecule, the MIC (Staphylococcus aureus [23]) was 0.036 µg/mL (≈ 0.0656 µM), the fAUC (Mus musculus) was 5.45 µg·h/mL and the MIC (Staphylococcus aureus [24]) was 0.016 µg/mL (≈ 0.0292 µM). The Ratio (Staphylococcus aureus [25]) was 8, the MIC (Streptococcus pyogenes) was 0.014 µg/mL (≈ 0.0255 µM) and the IC50 (DNA gyrase subunit B) was less than 0.01 µM. It also gave a Ratio (Staphylococcus aureus [26]) of 16 and an MIC (Staphylococcus aureus [27]) of 0.057 µg/mL (≈ 0.104 µM).
